According to ChEMBL document CHEMBL1132465, “Design and synthesis of thrombin inhibitors: analogues of MD-805 with reduced stereogenicity and improved potency” (J Med Chem, 1999):

Assays:
Prothrombin [1] = molecular target: Prothrombin (Bos taurus, UniProt P00735); assay: Inhibitory activity against bovine thrombin
[2] = The compound was evaluated for the dose to double the control plasma APTT value in the human plasma.; format: functional
Outline: (§1)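 Human blood was anticoagulated with one-tenth volume 3.8% trisodium citrate and centrifuged at 1300g for 20 min to give platelet-poor plasma. Plasma was spiked with compound at 0 to about 150 μM. It was activated 5 min at 37 °C with bovine cephalin (ellagic acid) reagent, and clotting was started with 20 mM CaCl2. Clot time was read on a coagulometer. Concentration doubling APTT was read from a concentration–APTT plot.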

Prothrombin [3] = molecular target: T1, Prothrombin (Homo sapiens, UniProt P00734); assay: The compound was evaluated for the inhibitory activity against human thrombin
Outline: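 Human thrombin (0.0625 U/mL final) in 0.05 M TRIS-HCl pH 8.4 with S-2238, started by enzyme. Absorbance slope at 405 nm was read over 30 s. A range-finding run at about 0.01–100 μM was followed by substrate at 3.125–100 μM with at least two inhibitor levels plus vehicle. DMSO was below 0.5%. Ki = [i]/(Kp/Km − 1) from double-reciprocal plots.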

[4] = The compound was evaluated for the dose to double the control plasma APTT value in the human plasma; format: functional; outline: as §1
Prothrombin [5] = molecular target: T1, Prothrombin; assay: Inhibitory activity against human thrombin

SMILES | Ki (Prothrombin [1]) | other results
CC(=O)NCCC1CCN(C(=O)C(CCCN=C(N)N)NS(=O)(=O)c2cccc3c2NCC(C)C3)CC1 (centres undefined) | 45 nM | IC200 [2]: 1.8 µM; Ki (Prothrombin [3]): 66 nM
CC1CNc2c(cccc2S(=O)(=O)NC(CCCN=C(N)N)C(=O)N2CCC(CCOC(=O)CCC(=O)O)CC2)C1 (centres undefined) | 34 nM | –
CC1CNc2c(cccc2S(=O)(=O)NC(CCCN=C(N)N)C(=O)N2CCC(O)CC2)C1 (centres undefined) | 5180 nM | –
CC1CNc2c(cccc2S(=O)(=O)NC(CCCNC(=N)N)C(=O)N2CCC(CO)CC2)C1 (centres undefined) | 64 nM | –
C[C@H]1CNc2c(cccc2S(=O)(=O)NC(CCCNC(=N)N)C(=O)N2CCC(CCO)CC2)C1 (some centres undefined) | 46 nM | –
CC1CNc2c(cccc2S(=O)(=O)NC(CCCN=C(N)N)C(=O)N2CCC(CCNC(=O)CCC(=O)O)CC2)C1 (centres undefined) | 650 nM | –
N=C(N)NCCCC(NS(=O)(=O)c1cccc2c1NCCC2)C(=O)N1CCC(CCO)CC1 (centres undefined) | 490 nM | –
CC(=O)NCCC1CCN(C(=O)C(CCCN=C(N)N)NS(=O)(=O)c2cccc3c2NCC(C)(C)C3)CC1 (centres undefined) | – | IC200 [4]: 2.15 µM; Ki (Prothrombin [5]): 43 nM
CC1CNc2c(cccc2S(=O)(=O)NC(CCCN=C(N)N)C(=O)N2CCC(CC(=O)O)CC2)C1 (centres undefined) | 2600 nM | –
CC1(C)CNc2c(cc(Cl)cc2S(=O)(=O)NC(CCCN=C(N)N)C(=O)N2CCC(CCF)CC2)C1 (centres undefined) | – | IC200 [4]: 3.25 µM; Ki (Prothrombin [5]): 6.6 nM
CC1CNc2c(cccc2S(=O)(=O)NC(CCCN=C(N)N)C(=O)N2CCC(CCNC(=O)CCP(=O)(O)O)CC2)C1 (centres undefined) | 35200 nM | –
CC1CNc2c(cccc2S(=O)(=O)NC(CCCNC(=N)N)C(=O)N2CCC(CCOC(=O)CCCC(=O)O)CC2)C1 (centres undefined) | 170 nM | –

Second part, led by results:

Ki (Prothrombin [1]) | SMILES | other results
360 nM | CC1CNc2c(cccc2S(=O)(=O)NC(CCCN=C(N)N)C(=O)N2CCCC(O)C2)C1 (centres undefined) | –
795 nM | CC1CNc2c(cccc2S(=O)(=O)NC(CCCN=C(N)N)C(=O)N2CCCC2)C1 (centres undefined) | –
64 nM | CC1CNc2c(cccc2S(=O)(=O)NC(CCCN=C(N)N)C(=O)N2CCCCC2CO)C1 (centres undefined) | –
1500 nM | CC1CNc2c(cccc2S(=O)(=O)NC(CCCN=C(N)N)C(=O)N2CCC[C@@H](CO)C2)C1 (some centres undefined) | –
2900 nM | CC(C)(c1ccccc1)c1cccc(S(=O)(=O)NC(CCCN=C(N)N)C(=O)N2CCC[C@H]2CO)c1 (some centres undefined) | –
3000 nM | CC(C)(c1ccccc1)c1cccc(S(=O)(=O)NC(CCCNC(=N)N)C(=O)N2CCCC[C@H]2CO)c1 (some centres undefined) | –
27 nM | CCC1CCN(C(=O)C(CCCN=C(N)N)NS(=O)(=O)c2cccc3c2NCC(C)C3)CC1 (centres undefined) | IC200 [4]: 6.27 µM
